Active and inactive are the calls of the source.
How the values were obtained:
Format in all cases: functional, cell-based
K562 = experiment: Cytotoxicity against human K562 cells at 20 to 25 uM measured after 48 hrs by SRB assay
Summary of the method: (§1)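 SRB screen in human cancer lines (U-251 glioblastoma, PC-3 prostate, K562 leukemia, HCT-15 colorectal, MCF-7 breast, SKLU-1 lung). 5000−7500 cells per well were preincubated 24 h at 37 °C, 5% CO2, then exposed to compound (20.0 or 25.0 μM) for 48 h. Cells were fixed and stained with sulforhodamine B, and absorbance was read at 515 nm.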

PC-3 = experiment: Cytotoxicity against human PC3 cells at 20 to 25 uM measured after 48 hrs by SRB assay; summary of the method: as §1
MCF7 = experiment: Cytotoxicity against human MCF7 cells at 20 to 25 uM measured after 48 hrs by SRB assay; summary of the method: as §1
U-251 = experiment: Cytotoxicity against human U251 cells at 20 to 25 uM measured after 48 hrs by SRB assay; summary of the method: as §1
HCT-15 = experiment: Cytotoxicity against human HCT15 cells at 20 to 25 uM measured after 48 hrs by SRB assay; summary of the method: as §1
SK-LU-1 = experiment: Cytotoxicity against human SKLU1 cells at 20 to 25 uM measured after 48 hrs by SRB assay; summary of the method: as §1

Measured: Activity

C[C@@H]1[C@H]2C[C@@]34COC(=O)[C@H]3CC=C[C@H]4[C@@]13C[C@H](C1=CC(=O)OC1O)O[C@H]3O2 (stereo not given in full)
inactive: all assays above

C[C@@]12C[C@@]3(c4ccoc4)O[C@@]14CCC=C1C(=O)OC[C@]14CC[C@]2(C)O3
inactive: all assays above

C[C@@H]1[C@@H](C)O[C@@H]2O[C@@H](c3ccoc3)C[C@@]21c1cccc2c1COC2=O
inactive: all assays above

C[C@@H]1[C@H]2C[C@@]34COC(=O)[C@@H]3CC=C[C@H]4[C@@]13C[C@H](C1=CC(O)OC1=O)O[C@H]3O2 (stereo not given in full)
inactive: all assays above

C[C@@H]1[C@H]2C[C@@]34COC(=O)[C@H]3CC=C[C@H]4[C@@]13C[C@H](C1=CC(O)OC1=O)O[C@H]3O2 (stereo not given in full)
inactive: all assays above

C[C@@H]1[C@H]2C[C@@]34COC(=O)[C@@H]3CC=C[C@H]4[C@@]13C[C@H](C1=CC(=O)OC1O)O[C@H]3O2 (stereo not given in full)
inactive: all assays above

C[C@@H]1[C@H]2C[C@@]34COC(=O)[C@H]3CC=C[C@H]4[C@@]13C[C@H](c1ccoc1)O[C@H]3O2
inactive: all assays above

C[C@@H]1[C@H]2C[C@@]34COC(=O)[C@@H]3CC=C[C@H]4[C@@]13C[C@H](c1ccoc1)O[C@H]3O2
inactive: all assays above

COC1C=C([C@H]2C[C@]34[C@@H](O2)O[C@H](C[C@@]25COC(=O)[C@@H]2CC=C[C@H]53)[C@H]4C)C(=O)O1 (mixture of isomers)
inactive: all assays above

COc1ccc(-c2cc(=O)c3c(O)c(OC)c(OC)cc3o2)cc1O
inactive: all assays above

— ChEMBL document CHEMBL4041471, “neo-Clerodane Diterpenoids and Other Constituents of Salvia filipes” (J Nat Prod, 2016)
